Assay results published in ChEMBL document CHEMBL4732082, “Development of novel benzimidazole-derived neddylation inhibitors for suppressing tumor growth invitro and invivo” (Eur J Med Chem, 2021).
pIC50: −log10 of the molar value.

Key:
[1] = Toxicity in nude mouse assessed as effect on body weight at 30 mg/kg, qd after 24 days; assay type: organism-based; conditions: in vivo, 576 h, time 24 day
How it was run: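 Female nude mice were inoculated subcutaneously with 2×10^6 A549 cells in 0.1 mL PBS. At tumor volume 70–100 mm³, mice were randomized into 5 groups of 6. Dosing was ip or oral gavage, once daily on a 5-days-on/2-days-off schedule, with 10% 2-hydroxypropyl-β-cyclodextrin/water as vehicle control. Body weight and tumor volume were measured every two days; tumors were weighed at sacrifice. Significance by two-tailed Student's t-test.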

[2] = molecular target: T1, NEDD8-activating enzyme E1 catalytic subunit (Homo sapiens, UniProt Q8TBC4); assay: Inhibition of NAE (unknown origin)-mediated neddylation assessed as suppression of cullin1-Nedd8 adduct formation preincubated for 10 mins followed by ATP addition and measured after 30 mins by immunoblot analysis
T1 sequence (Q8TBC4 whole entry): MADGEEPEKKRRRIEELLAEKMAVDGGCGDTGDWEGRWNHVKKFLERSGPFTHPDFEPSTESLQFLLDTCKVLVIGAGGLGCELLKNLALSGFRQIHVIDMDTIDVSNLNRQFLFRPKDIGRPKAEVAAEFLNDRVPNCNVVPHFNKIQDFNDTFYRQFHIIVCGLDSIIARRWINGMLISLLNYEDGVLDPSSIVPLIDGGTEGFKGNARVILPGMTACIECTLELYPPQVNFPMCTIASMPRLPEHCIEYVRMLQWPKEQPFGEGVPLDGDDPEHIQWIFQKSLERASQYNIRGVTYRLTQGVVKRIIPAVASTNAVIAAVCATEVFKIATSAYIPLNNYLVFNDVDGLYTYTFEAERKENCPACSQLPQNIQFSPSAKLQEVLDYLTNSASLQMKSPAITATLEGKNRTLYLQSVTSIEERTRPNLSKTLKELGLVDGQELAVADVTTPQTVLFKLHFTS

Q: What does the source list for CCOc1nc2cccc(C(=O)OC(C)OC(=O)OC3CCCCC3)c2n1Cc1ccc(-c2ccccc2-c2nnn[nH]2)cc1 (configuration not stated) [CANDESARTAN CILEXETIL]?
A: Activity [1]: Non-Toxic; pIC50 [2]: 4.78
